Laboratory results from article PMC5253108 (European journal of medicinal chemistry, 2016).
Read-outs that look alike come from different tables or passages of the source.

Assays:
[1] = system: BEAS2B lung epithelial cells; assay: In vitro cytotoxicity, Cell-Titer Glo viability, BEAS2B; format: cell-based; conditions: 48 hours
[2] = In vitro liver microsomal stability; format: in vitro ADME, mouse
[3] = system: ovalbumin (S/C) BALB/c mice; conditions: given repeatedly over five days; listed as ethyl ester of XHE-III-74; cited from earlier work
[4] = system: guinea pig tracheal rings; conditions: cited from earlier work
[5] = mouse, cited from earlier work
Swiss Webster mice [6] = conditions: cited from earlier work
HepG2 liver cells = assay: In vitro cytotoxicity, Cell-Titer Glo viability, HepG2; format: cell-based; conditions: 48 hours
HEK293 kidney cells = format: cell-based; conditions: 48 hours, Cell-Titer Glo
[7] = system: murine house dust mite model of asthma; conditions: cited from earlier work
mice = conditions: aerosol delivery in mice; cited from earlier work
[8] = In vitro liver microsomal stability; format: in vitro ADME; conditions: for remaining at 1 h: human
rats = assay: Sensorimotor impairment in rats; format: in vivo, rat; conditions: 15 mg/kg, unpublished results
airway smooth muscle = conditions: cited from earlier work
[9] = Pharmacokinetic study in mice; format: in vivo, mouse
airway eosinophilia = conditions: cited from earlier work
Swiss Webster mice [10] = assay: Rotarod assay of sensorimotor coordination in mice; conditions: 40 mg/kg i.p., Swiss Webster mice, 10, 30 and 60 min
[11] = Solubility in rotarod vehicle; conditions: 50% PBS, 40% propylene glycol, 10% DMSO; for 40 mg/kg i.p. dosing
[12] = Solubility at 10 µM in PBS with 1% DMSO; format: physicochemical; conditions: aqueous buffer, kinetic from dmso stock
[13] = system: guinea pig tracheal rings; conditions: 50 µM compound, substance P contracted rings
α4β3γ2 GABAAR = α4β3γ2 GABAAR (Homo sapiens, UniProt P18507+P48169); assay: GABA induced current potentiation, α4β3γ2 GABAAR; format: biochemical; conditions: 1 µM compound, GABA EC20 concentration
[14] = system: ovalbumin (S/C) BALB/c mice; format: in vivo, mouse; conditions: 40 mg/kg i.p. for 5 days, 12.5 mg/ml methacholine challenge, p<0.05
Outline: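 BALB/c mice were sensitized by ovalbumin injections (2 mg/kg/d in 2 mg alum, days 0, 7, 14) and challenged intranasally with ovalbumin (1.6 mg/kg/d, days 23–27); controls were saline-challenged. Test compound was given i.p. twice daily during the challenge period. Conscious mice had non-invasive sRaw measured after 1 min aerosolized PBS or methacholine (1.56–12.5 mg/mL), averaged over 3 min. Analysis used two-way repeated-measures ANOVA with Bonferroni post-test.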

Chain of α4β3γ2 GABAAR (P48169 36-554): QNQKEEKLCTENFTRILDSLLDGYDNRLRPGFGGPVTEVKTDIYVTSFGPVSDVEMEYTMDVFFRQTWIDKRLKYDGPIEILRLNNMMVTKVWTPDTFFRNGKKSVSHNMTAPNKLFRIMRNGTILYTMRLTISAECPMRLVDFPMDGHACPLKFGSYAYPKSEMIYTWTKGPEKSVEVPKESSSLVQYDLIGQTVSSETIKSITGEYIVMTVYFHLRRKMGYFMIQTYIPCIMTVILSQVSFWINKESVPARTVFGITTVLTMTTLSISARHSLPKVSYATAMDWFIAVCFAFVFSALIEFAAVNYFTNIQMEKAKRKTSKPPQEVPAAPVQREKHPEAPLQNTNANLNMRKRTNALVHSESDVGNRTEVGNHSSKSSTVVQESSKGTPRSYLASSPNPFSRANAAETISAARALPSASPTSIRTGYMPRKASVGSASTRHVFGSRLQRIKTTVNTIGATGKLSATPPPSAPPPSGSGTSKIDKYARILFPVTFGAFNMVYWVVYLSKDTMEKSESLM
Chain of α4β3γ2 GABAAR (P28472 26-473 partner): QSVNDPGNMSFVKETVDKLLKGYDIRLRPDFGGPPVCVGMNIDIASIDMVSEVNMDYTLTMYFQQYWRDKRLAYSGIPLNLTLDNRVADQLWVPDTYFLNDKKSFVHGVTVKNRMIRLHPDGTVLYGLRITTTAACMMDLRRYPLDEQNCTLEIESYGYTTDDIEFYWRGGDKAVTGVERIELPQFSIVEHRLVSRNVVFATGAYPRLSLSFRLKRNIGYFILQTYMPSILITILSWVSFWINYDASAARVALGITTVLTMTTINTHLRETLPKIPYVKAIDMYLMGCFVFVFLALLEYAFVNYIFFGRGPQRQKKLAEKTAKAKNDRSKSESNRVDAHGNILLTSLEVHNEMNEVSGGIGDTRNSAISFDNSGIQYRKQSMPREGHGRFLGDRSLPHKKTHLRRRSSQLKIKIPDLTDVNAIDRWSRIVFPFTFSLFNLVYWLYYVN
Chain of α4β3γ2 GABAAR (P18507 40-475): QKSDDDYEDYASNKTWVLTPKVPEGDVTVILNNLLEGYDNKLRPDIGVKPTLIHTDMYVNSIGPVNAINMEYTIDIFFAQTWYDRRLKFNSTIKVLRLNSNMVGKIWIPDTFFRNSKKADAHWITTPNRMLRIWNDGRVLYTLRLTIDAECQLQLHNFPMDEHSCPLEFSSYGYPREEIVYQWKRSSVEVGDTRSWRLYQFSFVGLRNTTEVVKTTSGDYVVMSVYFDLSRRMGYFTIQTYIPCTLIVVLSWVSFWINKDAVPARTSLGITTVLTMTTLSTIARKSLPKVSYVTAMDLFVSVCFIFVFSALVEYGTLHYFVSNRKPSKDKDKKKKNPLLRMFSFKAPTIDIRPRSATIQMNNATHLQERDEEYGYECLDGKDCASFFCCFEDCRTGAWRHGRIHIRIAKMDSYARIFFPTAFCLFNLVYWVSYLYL

Row | Compound | Toxicity in BEAS 2B (Lung) LD50 [1] | loss at 1 h in mouse liver microsomes [2] | Toxicity in HEPG2 (Liver) LD50 (HepG2 liver cells) | Toxicity in HEK293 (Kidney) LD50 (HEK293 kidney cells) | solubility in the vehicle [11] | solubility [12] | also measured
1 | CCOC(=O)c1ncn2c1[C@@H]1CCCN1C(=O)c1cc(OC)ccc1-2 [Compound 5] | >400 µM | less than 20% | >400 µM | >400 µM | – | – | airway hyperresponsiveness in ovalbumin S/C asthma model [3]: reduced airway hyperresponsiveness; airway muscle constriction caused by substance P [4]: significantly reduced airway muscle constriction; AUC for lung exposure ([5]; same dose as 16, lung): 4516 ng·min/mL; t1/2 ([5]; same dose as 16): 16.3 min; sensorimotor impairment on rotarod (Swiss Webster mice [6]; published previously): weakly induced sensorimotor impairment
2 | COc1ccc2c(c1)C(=O)N1CCC[C@H]1c1c(C(=O)OC(C)(C)C)ncn1-2 [Compound 7, (S)-tert-Butyl-7-methoxy-9-oxo-11,12,13,13a-tetrahydro-9H-benzo[e]imidazo[5,1-c]pyrrolo[1,2-a][1,4]diazepine-1-carboxylate] | >200 µM | – | >400 µM | >100 µM | – | – | airway resistance in murine house dust mite model [7]: reduced airway resistance; airway hyperresponsiveness after aerosol delivery (mice): reduces airway hyperresponsiveness; airway muscle constriction caused by substance P [4]: significantly reduced airway muscle constriction; stability in the presence of human liver microsomes ([8]; liver microsomes): stable; sensorimotor impairment in rats (rats): induced sensorimotor impairment; relaxation of pre-contracted airway smooth muscle (airway smooth muscle): relaxed pre-contracted airway smooth muscle
3 | COc1ccc2c(c1)C(=O)N1CCC[C@H]1c1c(C(=O)O)ncn1-2 [Compound 9, (S)-7-Methoxy-9-oxo-11,12,13,13a-tetrahydro-9H-benzo[e]imidazo[5,1-c]pyrrolo[1,2-a][1,4]di-azepine-1-carboxylic acid] | >400 µM | – | >400 µM | >400 µM | – | – | metabolite in blood samples ([9]; after 5 mg/kg i.p. of 16, mouse blood): not detected in any blood samples; airway eosinophilia (airway eosinophilia): decreased airway eosinophilia; airway eosinophilia (airway eosinophilia; listed as XHE-III-74A): significantly reduced airway eosinophilia; airway muscle constriction caused by substance P [4]: significantly reduced airway muscle constriction; remaining at 1 h ([8]; liver microsomes): < 80%; CNS effects (Swiss Webster mice [6]): no CNS effects
4 | [2H]C([2H])([2H])Oc1ccc2c(c1)C(=O)N1CCC[C@H]1c1c(C(=O)OC)ncn1-2 [Compound 10a] | >400 µM | less than 20% | >400 µM | >400 µM | – | – | sensorimotor impairment on rotarod (Swiss Webster mice [10]): most severe motor impairment; metabolically converted after one hour ([2]; after one hour, corresponds to mouse liver microsome values of Table 1): 15%
5 | COc1ccc2c(c1)C(=O)N1CCC[C@H]1c1c(C(=O)OCC(C)C)ncn1-2 [Compound 11, (S)-Isobutyl-7-methoxy-9-oxo-11,12,13,13a-tetrahydro-9H-benzo[e]imidazo[5,1-c]pyrrolo[1,2-a][1,4]diazepine-1-carboxylate] | >200 µM | – | >200 µM | >100 µM | not soluble in the vehicle | – | remaining at 1 h ([8]; microsomes): < 80%
6 | [2H]C([2H])([2H])Oc1ccc2c(c1)C(=O)N1CCC[C@H]1c1c(C(=O)OCC(C)C)ncn1-2 [Compound 11a] | >200 µM | – | >200 µM | >100 µM | – | – | sensorimotor impairment on rotarod (Swiss Webster mice [10]): most severe motor impairment; remaining at 1 h ([8]; microsomes): < 80%
7 | COc1ccc2c(c1)C(=O)N1CCC[C@H]1c1c(C(=O)OC(C(F)(F)F)C(F)(F)F)ncn1-2 [Compound 12] | >400 µM | – | >400 µM | >200 µM | not soluble in the vehicle | < 10 µM | –
8 | [2H]C([2H])([2H])Oc1ccc2c(c1)C(=O)N1CCC[C@H]1c1c(C(=O)OC(C(F)(F)F)C(F)(F)F)ncn1-2 [Compound 12a] | >400 µM | – | >400 µM | >200 µM | not soluble in the vehicle | – | remaining at 1 h ([8]; microsomes): < 80%
9 | CCSC(=O)c1ncn2c1[C@@H]1CCCN1C(=O)c1cc(OC)ccc1-2 [Compound 13] | >100 µM | – | >100 µM | >100 µM | not soluble in the vehicle | < 10 µM | –
10 | [2H]C([2H])([2H])Oc1ccc2c(c1)C(=O)N1CCC[C@H]1c1c(C(=O)SCC)ncn1-2 [Compound 13a] | >100 µM | – | >100 µM | >100 µM | not soluble in the vehicle | < 10 µM | –
11 | COc1ccc2c(c1)C(=O)N1CCC[C@H]1c1c(C(=O)SC(C)(C)C)ncn1-2 [Compound 14] | >100 µM | – | >100 µM | 18.8 ± 2.4 µM | not soluble in the vehicle | < 10 µM | –
12 | [2H]C([2H])([2H])Oc1ccc2c(c1)C(=O)N1CCC[C@H]1c1c(C(=O)SC(C)(C)C)ncn1-2 [Compound 14a] | >100 µM | – | >100 µM | 16.8 ± 2.0 µM | not soluble in the vehicle | < 10 µM | –
13 | COc1ccc2c(c1)C(=O)N1CCC[C@H]1c1c(C(=O)N(C)C)ncn1-2 [Compound 16] | >400 µM | less than 20% | >400 µM | >400 µM | – | – | time to airway smooth muscle relaxation effect [13]: ≤ 15 min; sensorimotor impairment on rotarod (Swiss Webster mice [10]): did not induce sensorimotor impairment; potentiation of GABA induced current, α4β3γ2 GABAAR (α4β3γ2 GABAAR): 319%; blood brain barrier penetration ([9]; mouse, 5 mg/kg i.p.): did penetrate the blood brain barrier; AUC ([9]; mouse, lung, ip, 5 mg/kg): 12.7 ng·h/mL; specific airway resistance (sRAW) vs vehicle, 5 day treatment [14]: significant reduction in sRAW
14 | [2H]C([2H])([2H])Oc1ccc2c(c1)C(=O)N1CCC[C@H]1c1c(C(=O)N(C)C)ncn1-2 [Compound 16a] | >400 µM | less than 20% | >400 µM | >400 µM | – | – | sensorimotor impairment on rotarod (Swiss Webster mice [10]): did not induce sensorimotor impairment
15 | COc1ccc2c(c1)C(=O)N1CCC[C@H]1c1c(C(=O)NC3CC3)ncn1-2 [Compound 19] | >400 µM | less than 20% | >400 µM | >200 µM | – | – | remaining at 1 h ([8]; microsomes): < 80%; toxicity in HEK293 cells (HEK293 kidney cells): some toxicity
